Experiments:
MDA-MB-231 = experiment: Growth inhibition of human MDA-MB-231 cells incubated for 48 hrs by sulforhodamine B assay; format: functional; settings: MDA-MB-231, 48 h
Summary of the method: (§1)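 Cells were plated at 5,000–40,000 per well according to doubling time and preincubated 24 h at 37 °C in 5% CO2; time-zero plates were then TCA-fixed. Five concentrations (10-fold or ½-log dilutions, DMSO stock) were incubated 48 h. Cells were TCA-fixed, stained with 0.4% SRB and read at 515 nm. GI50 was taken where [(Ti−Tz)/(C−Tz)]×100 = 50.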

NCI-H460 = experiment: Growth inhibition of human NCI-H460 cells incubated for 48 hrs by sulforhodamine B assay; format: functional; settings: NCI-H460, 48 h; summary of the method: as §1
[1] = Growth inhibition of human OVCAR8 cells assessed as cell growth at 10^-4 M incubated for 48 hrs by sulforhodamine B assay; format: functional; settings: OVCAR-8, 48 h, read-out: Activity
SK-MEL-5 = experiment: Growth inhibition of human SK-MEL-5 cells assessed as cell growth at 10^-4 M incubated for 48 hrs by sulforhodamine B assay; format: functional; settings: SK-MEL-5, 48 h, read-out: Activity
T47D = experiment: Growth inhibition of human T47D cells assessed as cell growth at 10^-6 M incubated for 48 hrs by sulforhodamine B assay; format: functional; settings: read-out: Activity
NCI-H226 = experiment: Growth inhibition of human NCI-H226 cells incubated for 48 hrs by sulforhodamine B assay; format: functional; settings: NCI-H226, 48 h; summary of the method: as §1
[2] = Growth inhibition of human RPMI8226 cells incubated for 48 hrs by sulforhodamine B assay; format: functional; settings: RPMI-8226, 48 h; summary of the method: as §1
Albumin = Albumin (Bos taurus, UniProt P02769); experiment: Binding affinity to bovine serum albumin assessed as hyperchromicity in absorption spectra up to 20 uM after 5 mins by UV-visible spectroscopic analysis relative to control; format: ADME; settings: cattle, isolated protein
Summary of the method: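 UV-visible absorption titration of 10 µM BSA in 0.1 M phosphate buffer pH 7.4 with increasing compound, 0–20 µM. Compounds diluted from DMSO stocks into buffer. Spectra recorded 200–800 nm in a 1 cm quartz cell at 300 K after 5 min equilibration. The BSA band is at 279 nm; changes are compared with BSA alone.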

[3] = Growth inhibition of human HCT116 cells assessed as cell growth at 10^-7 M incubated for 48 hrs by sulforhodamine B assay; format: functional; settings: HCT-116, 48 h, read-out: Activity
Summary of the method: (§2)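 Cells seeded at 5,000–40,000/well according to doubling time and preincubated 24 h at 37 °C, 5% CO2. Time-zero plates were TCA-fixed. DMSO concentrate was diluted in medium with 50 µg/ml gentamicin to give five concentrations (10-fold or ½ log steps), then exposed 48 h. Cells were TCA-fixed, stained with 0.4% SRB and read at 515 nm. Percent growth was taken against time-zero and control; GI50, TGI and LC50 derived.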

MCF7 = experiment: Growth inhibition of human MCF7 cells incubated for 48 hrs by sulforhodamine B assay; format: functional; settings: MCF7, 48 h; summary of the method: as §1
[4] = Growth inhibition of human OVCAR4 cells incubated for 48 hrs by sulforhodamine B assay; format: functional; settings: OVCAR-4, 48 h; summary of the method: as §1
[5] = Growth inhibition of human SF268 cells assessed as cell growth at 10^-4 M incubated for 48 hrs by sulforhodamine B assay; format: functional; settings: SF-268, 48 h, read-out: Activity
[6] = Growth inhibition of human PC3 cells assessed as cell growth at 10 uM incubated for 48 hrs by sulforhodamine B assay; format: functional; settings: PC-3, 48 h, read-out: Activity
[7] = Growth inhibition of human UO31 cells assessed as cell growth at 10^-6 M incubated for 48 hrs by sulforhodamine B assay; format: functional; settings: UO-31, 48 h, read-out: Activity
[8] = Growth inhibition of human PC3 cells assessed as cell growth at 10^-5 M incubated for 48 hrs by sulforhodamine B assay; format: functional; settings: PC-3, 48 h, read-out: Activity
[9] = Growth inhibition of human SNB19 cells assessed as cell growth at 10^-8 M incubated for 48 hrs by sulforhodamine B assay; format: functional; settings: SNB-19, 48 h, read-out: Activity
SK-MEL-2 [10] = experiment: Growth inhibition of human SK-MEL-2 cells assessed as cell growth at 10^-4 M incubated for 48 hrs by sulforhodamine B assay; format: functional; settings: SK-MEL-2, 48 h, read-out: Activity
SK-MEL-2 [11] = experiment: Growth inhibition of human SK-MEL-2 cells assessed as cell growth at 10^-6 M incubated for 48 hrs by sulforhodamine B assay; format: functional; settings: SK-MEL-2, 48 h, read-out: Activity
[12] = Growth inhibition of human HCC2998 cells assessed as cell growth at 10^-5 M incubated for 48 hrs by sulforhodamine B assay; format: functional; settings: HCC 2998, 48 h, read-out: Activity; summary of the method: as §2
[13] = Growth inhibition of human TK10 cells assessed as cell growth at 10^-7 M incubated for 48 hrs by sulforhodamine B assay; format: functional; settings: TK-10, 48 h, read-out: Activity
[14] = Growth inhibition of human TK10 cells incubated for 48 hrs by sulforhodamine B assay; format: functional; settings: TK-10, 48 h; summary of the method: as §1
[15] = Growth inhibition of human SKOV3 cells assessed as cell growth at 10^-4 M incubated for 48 hrs by sulforhodamine B assay; format: functional; settings: SK-OV-3, 48 h, read-out: Activity
MDA-MB-468 = experiment: Growth inhibition of human MDA-MB-468 cells assessed as cell growth at 10^-5 M incubated for 48 hrs by sulforhodamine B assay; format: functional; settings: MDA-MB-468, 48 h, read-out: Activity
U-251 = experiment: Growth inhibition of human U251 cells assessed as cell growth at 10^-7 M incubated for 48 hrs by sulforhodamine B assay; format: functional; settings: U-251, 48 h, read-out: Activity
[16] = read-out: LC50 (the source's name)
[17] = read-out: pLC50 (the source's name) (converted)

Albumin, sequence (P02769 whole entry): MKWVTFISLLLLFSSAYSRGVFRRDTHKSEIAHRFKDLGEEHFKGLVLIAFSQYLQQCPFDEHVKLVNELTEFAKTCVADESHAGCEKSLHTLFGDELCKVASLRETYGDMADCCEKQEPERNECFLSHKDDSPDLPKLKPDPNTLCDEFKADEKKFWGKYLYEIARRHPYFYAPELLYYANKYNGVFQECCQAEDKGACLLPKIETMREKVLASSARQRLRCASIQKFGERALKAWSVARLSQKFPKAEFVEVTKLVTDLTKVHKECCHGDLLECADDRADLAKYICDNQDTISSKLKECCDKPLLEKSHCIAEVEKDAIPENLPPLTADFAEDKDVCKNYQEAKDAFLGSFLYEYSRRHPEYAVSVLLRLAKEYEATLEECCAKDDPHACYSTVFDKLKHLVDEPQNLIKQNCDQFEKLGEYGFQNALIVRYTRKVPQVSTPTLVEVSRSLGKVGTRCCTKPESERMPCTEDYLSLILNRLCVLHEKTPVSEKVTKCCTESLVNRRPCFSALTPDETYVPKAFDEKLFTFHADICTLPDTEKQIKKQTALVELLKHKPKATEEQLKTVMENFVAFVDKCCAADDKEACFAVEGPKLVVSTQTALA

Clc1ccc(-c2nc(Nc3ccc(-c4nc5ccccc5[nH]4)cc3)nc(N3CCOCC3)n2)cc1
GI50 (MDA-MB-231; read-out: GI50): 193 nM
TGI (MDA-MB-231; read-out: TGI): 422 nM
GI50 (MDA-MB-231; read-out: pGI50 (converted)): 195 nM
TGI (MDA-MB-231; read-out: pTGI (converted)): 417 nM
GI50 (NCI-H460; read-out: GI50): 222 nM
TGI (NCI-H460; read-out: TGI): 491 nM
GI50 (NCI-H460; read-out: pGI50 (converted)): 224 nM
TGI (NCI-H460; read-out: pTGI (converted)): 490 nM
growth at 100 µM [1]: -79%
growth at 100 µM (SK-MEL-5): -51%
growth at 1 µM (T47D): 19%
GI50 (NCI-H226; read-out: GI50): 2110 nM
TGI (NCI-H226; read-out: TGI): 4440 nM
GI50 (NCI-H226; read-out: pGI50 (converted)): 2090 nM
TGI (NCI-H226; read-out: pTGI (converted)): 4470 nM
GI50 ([2]; read-out: GI50): 257 nM
TGI ([2]; read-out: TGI): 682 nM
GI50 ([2]; read-out: pGI50 (converted)): 257 nM
TGI ([2]; read-out: pTGI (converted)): 676 nM
Activity (Albumin): 97.67%
growth at 0.1 µM [3]: 93%
GI50 (MCF7; read-out: GI50): 194 nM
TGI (MCF7; read-out: TGI): 490 nM
GI50 (MCF7; read-out: pGI50 (converted)): 195 nM
TGI (MCF7; read-out: pTGI (converted)): 490 nM
GI50 ([4]; read-out: GI50): 1040 nM
CC50 [4, 16]: 5530 nM
TGI ([4]; read-out: TGI): 2400 nM
GI50 ([4]; read-out: pGI50 (converted)): 1050 nM
CC50 [4, 17]: 5500 nM
TGI ([4]; read-out: pTGI (converted)): 2400 nM
growth at 100 µM [5]: -24%
growth at 10 µM [6]: -93.5%
growth at 1 µM [7]: 80%
growth at 10 µM [8]: -89%
growth at 0.01 µM [9]: 102%
growth at 100 µM (SK-MEL-2 [10]): -40%
growth at 1 µM (SK-MEL-2 [11]): 97%
growth at 10 µM [12]: -57%
growth at 0.1 µM [13]: 92%
GI50 ([14]; read-out: GI50): 1960 nM
CC50 [14, 16]: 5970 nM
TGI ([14]; read-out: TGI): 3420 nM
GI50 ([14]; read-out: pGI50 (converted)): 1950 nM
CC50 [14, 17]: 6030 nM
TGI ([14]; read-out: pTGI (converted)): 3390 nM
growth at 100 µM [15]: -50%
growth at 10 µM (MDA-MB-468): -71%
growth at 0.1 µM (U-251): 103%
